Measured values from ChEMBL document CHEMBL1144643, “Optimization of imidazole amide derivatives as cannabinoid-1 receptor antagonists for the treatment of obesity” (Bioorg Med Chem Lett, 2007).
Active and inactive are the calls of the source. No cut-off for these calls is given here.

What was measured:
[1] = biological target: T1, Cannabinoid receptor 1 (Homo sapiens, UniProt P21554); experiment: biochemical; type: cell-based, HEK293
[2] = tested on: Rattus norvegicus; experiment: Reduction of body weight in Zucker fa/fa rat at 10 mg/kg, po after 8 days; type: functional; set-up: scale not given: the % may be the effect or the level left
Method in brief: (§1)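 Two-day baseline body weight and 24 h food and water intake, then weight-matched into groups. Daily oral dose of 1, 5 or 10 mg/kg suspension (2 mL/kg) before the nocturnal feeding phase. Body weight recorded daily; change versus vehicle-treated rats.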

[3] = biological target: T1, Cannabinoid receptor 1; experiment: Antagonist activity at human CB1 receptor expressed in CHOK1 cells assessed as inhibition of forskolin-stimulated cAMP levels; type: functional, cell-based; conditions: CHO-K1
Method in brief: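 Incubated 20 min at 37 °C with graded agonist plus 3 µM forskolin (final), with or without a fixed antagonist concentration. cAMP measured by scintillation proximity assay. Kb from the agonist EC50 concentration ratio: pKb = log(CR−1) − log B.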

[4] = Cmax in Wistar rat plasma at 10 mg/kg, po; type: ADME, organism-based; set-up: dose 10 mg/kg, route oral
Method in brief: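 Wistar rats dosed orally at 10 mg/kg, typically as a 30% cyclodextrin suspension or as a suspension in PEG400/25 mM methanesulfonic acid (80:20). Plasma levels sampled typically at 0.5, 1 and 2 h after dosing; Cmax taken from these time points.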

[5] = tested on: Rattus norvegicus; experiment: Reduction of food intake in fasted-refed Wistar rat at 10 mg/kg, po after 3 hrs; type: functional; set-up: scale not given: the % may be the effect or the level left
Method in brief: (§2)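 Male Wistar rats, individually housed on mesh floors, 12-h/12-h light/dark cycle, fasted overnight (18 h). Single oral dose of vehicle or compound at 10 mg/kg (2 mL/kg), vehicle 30% cyclodextrin or PEG/MSA, 1 h before re-feeding. Cumulative food intake recorded at 30, 60, 90, 180 and 240 min, corrected for spillage. 10 rats per group; percent reduction versus vehicle.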

[6] = tested on: Rattus norvegicus; experiment: Reduction of food intake in fasted-refed Wistar rat at 10 mg/kg, po after 4 hrs; type: functional; set-up: scale not given: the % may be the effect or the level left
Method in brief: as §2

[7] = tested on: Rattus norvegicus; experiment: Reduction of body weight in Zucker fa/fa rat at 5 mg/kg, po after 13 days; type: functional; set-up: scale not given: the % may be the effect or the level left
Method in brief: as §1

[8] = tested on: Rattus norvegicus; experiment: Reduction of body weight in Zucker fa/fa rat at 1 mg/kg, po after 13 days; type: functional, Zuker fa/fa; set-up: scale not given: the % may be the effect or the level left
Method in brief: as §1

[9] = biological target: Cannabinoid receptor 2 (Homo sapiens, UniProt P34972); experiment: Displacement of [3H][…] from human CB2 receptor expressed in HEK293 cells; type: cell-based
Method in brief: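 HEK 293 membranes expressing human CB-2 (3.3 µg protein) incubated with 0.3 nM [3H]CP 55940 and varying competitor concentrations. Binding buffer: 50 mM Tris pH 7.4, 2.5 mM EDTA, 5 mM MgCl2, 0.1% fatty-acid-free BSA; 90 min at 30 °C with shaking. Nonspecific binding defined with 10 µM WIN 55212-2. Filtered through GF/C plates, read by scintillation counting. Nonlinear regression; mean of two or more triplicate runs.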

[10] = tested on: Rattus norvegicus; experiment: Reduction of food intake in fasted-refed Wistar rat at 10 mg/kg, po after 0.5 hrs; type: functional; set-up: scale not given: the % may be the effect or the level left
Method in brief: as §2

[11] = tested on: Rattus norvegicus; experiment: Reduction of food intake in fasted-refed Wistar rat at 10 mg/kg, po after 1 hr; type: functional; set-up: scale not given: the % may be the effect or the level left
Method in brief: as §2

[12] = tested on: Rattus norvegicus; experiment: Reduction of food intake in fasted-refed Wistar rat at 10 mg/kg, po after 1.5 hrs; type: functional; set-up: scale not given: the % may be the effect or the level left
Method in brief: as §2

[13] = tested on: Rattus norvegicus; experiment: Reduction of body weight in Zucker fa/fa rat at 10 mg/kg, po after 13 days; type: functional; set-up: scale not given: the % may be the effect or the level left
Method in brief: as §1

[14] = tested on: Rattus norvegicus; experiment: Reduction of food intake in fasted-refed Wistar rat at 10 mg/kg, po after 0.5 to 4 hrs; type: functional; set-up: scale not given: the % may be the effect or the level left
Method in brief: as §2

[15] = tested on: Rattus norvegicus; experiment: Effect on cumulative food intake in fasted-refed Wistar rat assessed as appetite suppression at 10 mg/kg, po; type: functional, organism-based; set-up: dose 10 mg/kg
Method in brief: as §2

[16] = Drug level in Wistar rat brain at 10 mg/kg, po after 2 hrs; type: ADME, organism-based; set-up: dose 10 mg/kg, route oral; conditions: read-out: Drug uptake
Method in brief: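 Brain levels measured 2 h after a 10 mg/kg oral dose to Wistar rats, within pharmacokinetic screening; oral vehicle was PEG/MSA suspension.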

T1 sequence (P21554 whole entry): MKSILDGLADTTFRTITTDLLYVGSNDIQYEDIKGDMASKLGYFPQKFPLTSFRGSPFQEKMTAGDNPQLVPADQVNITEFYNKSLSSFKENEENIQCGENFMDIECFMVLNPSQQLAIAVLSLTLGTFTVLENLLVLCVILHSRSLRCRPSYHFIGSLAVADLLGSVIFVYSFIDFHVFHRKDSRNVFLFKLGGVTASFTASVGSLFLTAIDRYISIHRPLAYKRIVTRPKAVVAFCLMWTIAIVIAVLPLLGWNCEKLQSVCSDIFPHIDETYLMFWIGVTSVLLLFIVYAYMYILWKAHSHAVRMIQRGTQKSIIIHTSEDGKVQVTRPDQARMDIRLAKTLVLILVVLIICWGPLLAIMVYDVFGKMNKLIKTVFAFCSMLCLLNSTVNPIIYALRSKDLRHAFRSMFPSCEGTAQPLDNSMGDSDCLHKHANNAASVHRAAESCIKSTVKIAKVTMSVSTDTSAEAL
Sequence of Cannabinoid receptor 2 (P34972 whole entry): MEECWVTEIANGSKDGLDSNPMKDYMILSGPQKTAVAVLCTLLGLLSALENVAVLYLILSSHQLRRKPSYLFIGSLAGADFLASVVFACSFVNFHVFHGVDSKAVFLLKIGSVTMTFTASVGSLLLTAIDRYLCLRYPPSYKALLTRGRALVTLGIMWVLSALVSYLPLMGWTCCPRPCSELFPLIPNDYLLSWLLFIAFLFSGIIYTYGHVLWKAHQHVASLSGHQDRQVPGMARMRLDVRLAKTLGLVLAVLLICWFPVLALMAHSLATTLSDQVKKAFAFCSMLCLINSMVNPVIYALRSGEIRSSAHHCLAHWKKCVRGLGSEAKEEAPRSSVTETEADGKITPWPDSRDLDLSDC

## N[C@H]1CCCC[C@@H]1NC(=O)c1cn(-c2ccc(Cl)cc2)c(-c2ccc(Cl)cc2Cl)n1
[1]
  Ki: 0.27 µM

## COc1ccccc1-c1nc(C(=O)NC2CCCCC2)cn1-c1ccc(Cl)cc1
[1]
  Ki: 0.095 µM

## O=C(N[C@H]1Cc2ccccc2[C@@H]1O)c1cn(-c2ccc(Cl)cc2)c(-c2ccccc2Cl)n1 (racemic)
[1]
  Ki: 0.041 µM

## Cc1c(C(=O)NN2CCCCC2)nn(-c2ccc(Cl)cc2Cl)c1-c1ccc(Cl)cc1 [RIMONABANT]
[2]
  Activity: 6.5%

## CCc1c(C(=O)N[C@H]2CCCC[C@@H]2O)nc(-c2ccccc2Cl)n1-c1ccc(Br)cc1
[3]
  Kb: 0.013 µM
[4]
  Cmax: 2100 nM
[5]
  Activity: 52%
[1]
  Ki: 0.0037 µM
[6]
  Activity: 35%
[7]
  Activity: -6.1%
[8]
  Activity: -1.9%
[9]
  Ki: 2.7 µM
[10]
  Activity: 63%
[11]
  Activity: 64%
[12]
  Activity: 62%
[2]
  Activity: 5.6%
[13]
  Activity: -10.6%

## CN(C(=O)c1cn(-c2ccc(Cl)cc2)c(-c2ccccc2Cl)n1)C1CCCCC1
[1]
  Ki: 0.034 µM

## COc1ccc(-n2cc(C(=O)NC3CCCCC3)nc2-c2ccccc2Cl)cc1
[1]
  Ki: 0.009 µM

## O=C(NC1CCCCC1)c1cn(-c2ccc(Cl)cc2)c(-c2ccccc2Cl)n1
[3]
  Kb: 0.011 µM
[1]
  Ki: 0.0022 µM
[9]
  Ki: 2.3 µM

## CCCc1c(C(=O)N[C@H]2CCCC[C@@H]2O)nc(-c2ccccc2Cl)n1-c1ccc(Cl)cc1
[3]
  Kb: 0.0014 µM
[1]
  Ki: 0.0057 µM
[9]
  Ki: 2.7 µM

## O=C(N[C@H]1c2ccccc2C[C@@H]1O)c1cn(-c2ccc(Cl)cc2)c(-c2ccccc2Cl)n1 (racemic)
[1]
  Ki: 0.022 µM

## O=C(NC1CCCCC1)c1cn(-c2ccc(F)cc2)c(-c2ccc(Cl)cc2Cl)n1
[1]
  Ki: 0.0082 µM

## O=C(NC1CCCCC1O)c1cn(-c2ccc(Cl)cc2)c(-c2ccc(Cl)cc2Cl)n1 (racemic)
[3]
  Kb: 0.0044 µM
[14]
  Activity: 21%
[1]
  Ki: 0.022 µM
[9]
  Ki: 1.1 µM

## COc1ccc(-n2cc(C(=O)NC3CCCCC3)nc2-c2ccc(Cl)cc2Cl)cc1
[1]
  Ki: 0.0049 µM

## O=C(N[C@H]1Cc2ccccc2[C@H]1O)c1cn(-c2ccc(Cl)cc2)c(-c2ccccc2Cl)n1 (racemic)
[1]
  Ki: 0.017 µM

## N[C@@H]1CCCC[C@H]1NC(=O)c1cn(-c2ccc(Cl)cc2)c(-c2ccc(Cl)cc2Cl)n1
[1]
  Ki: 0.94 µM

## Cc1ccc(-c2nc(C(=O)NC3CCCCC3)cn2-c2ccc(Cl)cc2)c(C)c1
[1]
  Ki: 0.0072 µM

## O=C(N[C@@H]1c2ccccc2C[C@@H]1O)c1cn(-c2ccc(Cl)cc2)c(-c2ccccc2Cl)n1
[3]
  Kb: 0.0092 µM
[1]
  Ki: 0.018 µM
[9]
  Ki: 5.1 µM

## O=C(NC1CCCCC1)c1cn(-c2ccc(F)cc2)c(-c2ccccc2Cl)n1
[1]
  Ki: 0.02 µM

## O=C(N[C@@H]1CCCC[C@H]1O)c1cn(-c2ccc(Cl)cc2)c(-c2ccccc2Cl)n1
[3]
  Kb: 0.022 µM
[1]
  Ki: 0.097 µM

## Cc1ccccc1-c1nc(C(=O)NC2CCCCC2)cn1-c1ccc(Cl)cc1
[3]
  Kb: 0.0073 µM
[1]
  Ki: 0.021 µM
[9]
  Ki: > 1 µM

## CN[C@@H]1CCCC[C@H]1NC(=O)c1cn(-c2ccc(Cl)cc2)c(-c2ccc(Cl)cc2Cl)n1
[1]
  Ki: 0.92 µM

## CC1CCC(n2cc(C(=O)NC3CCCCC3)nc2-c2ccccc2Cl)CC1 (stereo not given)
[1]
  Ki: 0.017 µM

## O=C(NC1CCCCC1)c1cn(-c2ccc(Cl)cc2)c(-c2ccc(Cl)cc2Cl)n1
[3]
  Kb: 0.018 µM
[4]
  Cmax: 50 nM
[1]
  Ki: 0.0039 µM
[15]
  Activity: inactive
[9]
  Ki: 0.24 µM

## Cc1c(C(=O)N[C@H]2CCCC[C@@H]2O)nc(-c2ccccc2Cl)n1-c1ccc(Cl)cc1
[1]
  Ki: 0.0069 µM

## O=C(NC1CCCCC1)c1cn(-c2ccc(Cl)cc2)c(-c2ccc(F)cc2F)n1
[1]
  Ki: 0.036 µM

## CN[C@H]1CCCC[C@@H]1NC(=O)c1cn(-c2ccc(Cl)cc2)c(-c2ccc(Cl)cc2Cl)n1
[1]
  Ki: 0.62 µM

## O=C(NC1CCCCC1)c1cn(-c2ccc(Cl)cc2)c(-c2ccccc2)n1
[1]
  Ki: 0.13 µM

## O=C(N[C@H]1CCCC[C@@H]1O)c1nc(-c2ccccc2Cl)n(-c2ccc(Cl)cc2)c1Br
[1]
  Ki: 0.019 µM

## Cc1ccc(-n2cc(C(=O)NC3CCCCC3)nc2-c2ccc(Cl)cc2Cl)cc1
[1]
  Ki: 0.0019 µM

## O=C(N[C@@H]1CCC[C@H]1O)c1cn(-c2ccc(Cl)cc2)c(-c2ccccc2Cl)n1
[1]
  Ki: 0.075 µM

## CCc1c(C(=O)N[C@H]2CCCC[C@@H]2O)nc(-c2ccccc2Cl)n1-c1ccc(Cl)cc1
[9]
  Ki: 2.3 µM

## CC(C)c1c(C(=O)N[C@H]2CCCC[C@@H]2O)nc(-c2ccccc2Cl)n1-c1ccc(Cl)cc1
[1]
  Ki: 0.018 µM

## CCc1ccccc1-c1nc(C(=O)NC2CCCCC2)cn1-c1ccc(Cl)cc1
[1]
  Ki: 0.039 µM

## O=C(N[C@H]1CCCC[C@@H]1O)c1cn(-c2ccc(Cl)cc2)c(-c2ccccc2Cl)n1
[3]
  Kb: 0.0071 µM
[4]
  Cmax: 1640 nM
[14]
  Activity: 34%
[1]
  Ki: 0.029 µM
[9]
  Ki: 5.3 µM
[16]
  concentration at 2 h: 110 nM

## CCCCc1c(C(=O)N[C@H]2CCCC[C@@H]2O)nc(-c2ccccc2Cl)n1-c1ccc(Cl)cc1
[1]
  Ki: 0.01 µM

## O=C(N[C@H]1CCC[C@@H]1O)c1cn(-c2ccc(Cl)cc2)c(-c2ccccc2Cl)n1
[3]
  Kb: 0.0097 µM
[4]
  Cmax: 2110 nM
[14]
  Activity: 26%
[1]
  Ki: 0.029 µM
[9]
  Ki: 6.3 µM
[16]
  concentration at 2 h: 330 nM

## O=C(NC1CCCCC1)c1cn(-c2cccnc2)c(-c2ccccc2Cl)n1
[1]
  Ki: 1.1 µM

## O=C(NC1CCCCC1)c1cn(-c2ccc(Cl)cc2)c(-c2cc(Cl)ccc2Cl)n1
[1]
  Ki: 0.025 µM

## Cc1ccc(-n2cc(C(=O)NC3CCCCC3)nc2-c2ccccc2Cl)cc1
[1]
  Ki: 0.0046 µM

## O=C(N[C@H]1c2ccccc2C[C@H]1O)c1cn(-c2ccc(Cl)cc2)c(-c2ccccc2Cl)n1
[3]
  Kb: 0.0022 µM
[1]
  Ki: 0.0063 µM
[9]
  Ki: 1.2 µM
